Data set [1] deals with T1, Acetylcholinesterase (Homo sapiens, UniProt P22303). Put plainly: Reversible inhibition of AChE (unknown origin) assessed as residual activity at 10 times IC50 incubated for 30 mins by dilution method relative to control. In outline: (§1)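 Samples then diluted 100-fold with substrate, giving final inhibitor levels of 0.1× and 1× IC50. Recovered activity measured relative to control; triplicate.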

In data set [2] the test system is SH-SY5Y. The data set can be described thus: Neuroprotective activity against 6-OHDA-induced cytotoxicity in human SH-SY5Y cells assessed as cell viability at 5 uM incubated for 24 hrs followed by exposure to 6-OHDA by MTT assay relative to control. To be noted: read-out: Activity. The class given is functional. In outline:
(§2)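 SH-SY5Y cells treated with compound (1, 5, 25 μM) and challenged with 6-OHDA; cultured 24 h at 37 °C under humidified 5% CO2. Viability measured by MTT as formazan absorbance at 594 nm and expressed relative to control.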
A general note: Tetrazolium dyes change colour on reduction, which living cells bring about.

Data set [3] deals with T1, Acetylcholinesterase. Put plainly: Reversible inhibition of AChE (unknown origin) assessed as residual activity at 1 times IC50 incubated for 30 mins by dilution method relative to control. In outline: as §1
Data set [4] concerns SH-SY5Y. The data set can be described thus: Inhibition of ROS production in human SH-SY5Y cells assessed as intracellular ROS level at 5 uM incubated for 24 hrs by DCF-DA staining based fluorescence analysis relative to control. It is filed as functional. In outline:
(§3)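 Cultured SH-SY5Y cells exposed to compound (1, 5, 25 μM) for 24 h; intracellular ROS detected with DCF-DA, which is converted to fluorescent 2,7-DCF, read at ex 478/em 518 nm. Inhibition is expressed relative to control. Mean ± SD of triplicate or more independent experiments.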

The subject of data set [5] is SH-SY5Y. The data set can be described thus: Neuroprotective activity against 6-OHDA-induced cytotoxicity in human SH-SY5Y cells assessed as cell viability at 25 uM incubated for 24 hrs followed by exposure to 6-OHDA by MTT assay relative to control. The class given is functional. To be noted: read-out: Activity. In outline: as §2
In data set [6] the target is T2, Amine oxidase [flavin-containing] B (Homo sapiens, UniProt P27338).
T2 sequence (P27338 whole entry): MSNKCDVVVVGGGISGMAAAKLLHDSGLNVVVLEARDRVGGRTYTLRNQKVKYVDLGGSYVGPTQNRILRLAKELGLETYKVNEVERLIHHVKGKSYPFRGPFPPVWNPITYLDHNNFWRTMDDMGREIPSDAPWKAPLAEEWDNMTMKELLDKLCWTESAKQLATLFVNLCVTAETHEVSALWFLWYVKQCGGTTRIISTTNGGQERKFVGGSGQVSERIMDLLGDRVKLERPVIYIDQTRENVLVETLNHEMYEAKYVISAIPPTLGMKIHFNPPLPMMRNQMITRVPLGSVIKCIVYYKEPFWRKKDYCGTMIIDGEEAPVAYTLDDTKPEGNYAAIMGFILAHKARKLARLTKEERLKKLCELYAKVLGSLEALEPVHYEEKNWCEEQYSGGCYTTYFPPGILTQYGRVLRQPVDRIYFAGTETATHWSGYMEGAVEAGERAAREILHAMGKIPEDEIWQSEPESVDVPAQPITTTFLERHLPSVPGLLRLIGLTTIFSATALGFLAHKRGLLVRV
The data set can be described thus: Reversible inhibition of MAO-B (unknown origin) assessed as residual activity at 1 times IC50 incubated for 30 mins by dilution method relative to control. As to conditions: 0.5 h.

In data set [7] the target is T2, Amine oxidase [flavin-containing] B. Put plainly: Reversible inhibition of MAO-B (unknown origin) assessed as residual activity at 0.1 times IC50 incubated for 30 mins by dilution method relative to control. To be noted: 0.5 h.
For data set [8], the system named is SH-SY5Y. Put plainly: Cytotoxicity against human SH-SY5Y cells assessed as reduction in cell viability at 1 to 25 uM by MTT assay. The class given is functional, cell-based. To be noted: dose 1-25 µM. Summed up:
(§4)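 SH-SY5Y cells (DMEM/F-12 with 10% FBS, 1% horse serum, 1% penicillin) preincubated 24 h with compound at 1, 5 or 25 μM; MTT converted to formazan, solubilised in DMSO, absorbance read at 595 nm; viability expressed as percentage of untreated control.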

Data set [9] deals with SH-SY5Y. Put plainly: Cytotoxicity against human SH-SY5Y cells assessed as cell viability at 5 uM by MTT assay relative to control. The class given is functional. To be noted: read-out: Activity. In outline:
as §4

Data set [10] deals with T1, Acetylcholinesterase. The data set can be described thus: Mixed type inhibition of AChE (unknown origin) by Lineweaver-Burk plot analysis. Summed up:
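Ellman-based AChE kinetics run at several substrate concentrations and several final inhibitor concentrations. Mode of inhibition assigned from double-reciprocal Lineweaver–Burk plots.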

The test system of data set [11] is SH-SY5Y. Put plainly: Inhibition of ROS production in human SH-SY5Y cells assessed as intracellular ROS level at 1 uM incubated for 24 hrs by DCF-DA staining based fluorescence analysis relative to control. It is filed as functional. In outline:
as §3

The target of data set [12] is Amyloid-beta precursor protein (Homo sapiens) (UniProt P05067). Put plainly: Inhibition of self-induced amyloid beta (1 to 42 residues) (unknown origin) aggregation assessed as reduction in fibrils formation measured after 72 hrs by FE-SEM analysis. Summed up: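 HFIP-pretreated Aβ1-42 incubated with or without inhibitor for 72 h; samples placed on carbon-coated copper grids, dried 1 h at 37 °C, imaged by FE-SEM. Glycine–NaOH buffer served as blank and Aβ alone as control.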

The target in data set [13] is T3, Amine oxidase [flavin-containing] A (Homo sapiens, UniProt P21397).
T3 sequence (P21397 whole entry): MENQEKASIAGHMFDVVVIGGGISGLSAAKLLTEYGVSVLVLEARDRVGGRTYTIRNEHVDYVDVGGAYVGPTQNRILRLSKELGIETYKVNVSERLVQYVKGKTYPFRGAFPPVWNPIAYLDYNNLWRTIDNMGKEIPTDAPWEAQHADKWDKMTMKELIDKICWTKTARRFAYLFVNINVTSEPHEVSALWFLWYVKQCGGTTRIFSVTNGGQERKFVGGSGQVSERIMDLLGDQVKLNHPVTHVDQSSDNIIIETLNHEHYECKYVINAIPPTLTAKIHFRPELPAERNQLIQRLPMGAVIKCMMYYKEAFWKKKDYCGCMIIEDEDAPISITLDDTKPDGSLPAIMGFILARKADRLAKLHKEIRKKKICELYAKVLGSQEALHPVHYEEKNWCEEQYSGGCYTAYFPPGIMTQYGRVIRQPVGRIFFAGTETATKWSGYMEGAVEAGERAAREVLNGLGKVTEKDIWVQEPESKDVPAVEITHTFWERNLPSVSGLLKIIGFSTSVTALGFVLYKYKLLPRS
The data set can be described thus: Inhibition of recombinant MAO-A (unknown origin) at 20 uM preincubated for 30 mins followed substrate addition by Amplex Red reagent based fluorescence analysis relative to control. In outline: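 Recombinant MAO enzyme preincubated with compound 30 min at 37 °C; substrate, HRP and Amplex Red working solution then added; H2O2 formation read at 37 °C by fluorescence, ex 545/em 590 nm. Screening at 20 μM as % inhibition versus control; IC50 only for compounds above 50% inhibition at 20 μM; triplicate (n = 3).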

Data set [14] concerns the target Amyloid-beta precursor protein (Homo sapiens) (UniProt P05067). Put plainly: Inhibition of self-induced amyloid beta (1 to 42 residues) (unknown origin) aggregation at 20 uM incubated at 24 hrs by fluorimetry-based thioflavin T assay. In outline:
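Aβ1-42 pretreated with HFIP (1 mg mL−1) and dried, then incubated with compound (20 μM) at 37 °C for 24 h; an aliquot transferred and incubated further to 48 h. Glycine–NaOH buffer pH 8.0 with 5 μM ThT added; fluorescence read at 440–485 nm. % inhibition calculated against the Aβ-only control taken as 0%.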

Each structure is given as a SMILES string. Active and inactive are the calls of the source. The calls are words filed in the database; no cut-off is given here.

Usually inhibition stands for the drop in the measured response relative to a control, in per cent.

T1 sequence (P22303 whole entry): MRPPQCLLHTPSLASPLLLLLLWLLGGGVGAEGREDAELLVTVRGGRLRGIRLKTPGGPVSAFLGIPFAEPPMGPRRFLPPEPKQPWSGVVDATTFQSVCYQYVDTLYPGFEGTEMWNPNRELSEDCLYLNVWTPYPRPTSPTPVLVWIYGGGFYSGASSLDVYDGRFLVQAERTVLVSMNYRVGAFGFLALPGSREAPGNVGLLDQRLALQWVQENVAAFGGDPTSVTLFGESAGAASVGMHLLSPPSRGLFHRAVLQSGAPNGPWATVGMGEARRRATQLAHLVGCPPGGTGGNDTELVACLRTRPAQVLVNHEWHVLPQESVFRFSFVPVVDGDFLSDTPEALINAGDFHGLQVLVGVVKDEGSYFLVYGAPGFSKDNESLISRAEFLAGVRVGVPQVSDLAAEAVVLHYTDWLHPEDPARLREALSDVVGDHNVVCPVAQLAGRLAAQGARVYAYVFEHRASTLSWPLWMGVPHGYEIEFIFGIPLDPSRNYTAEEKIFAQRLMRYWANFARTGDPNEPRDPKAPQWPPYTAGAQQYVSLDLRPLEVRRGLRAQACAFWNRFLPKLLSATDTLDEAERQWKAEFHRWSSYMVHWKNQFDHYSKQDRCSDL
Sequence of Amyloid-beta precursor protein (Homo sapiens) (P05067 whole entry, the tested form may be a part): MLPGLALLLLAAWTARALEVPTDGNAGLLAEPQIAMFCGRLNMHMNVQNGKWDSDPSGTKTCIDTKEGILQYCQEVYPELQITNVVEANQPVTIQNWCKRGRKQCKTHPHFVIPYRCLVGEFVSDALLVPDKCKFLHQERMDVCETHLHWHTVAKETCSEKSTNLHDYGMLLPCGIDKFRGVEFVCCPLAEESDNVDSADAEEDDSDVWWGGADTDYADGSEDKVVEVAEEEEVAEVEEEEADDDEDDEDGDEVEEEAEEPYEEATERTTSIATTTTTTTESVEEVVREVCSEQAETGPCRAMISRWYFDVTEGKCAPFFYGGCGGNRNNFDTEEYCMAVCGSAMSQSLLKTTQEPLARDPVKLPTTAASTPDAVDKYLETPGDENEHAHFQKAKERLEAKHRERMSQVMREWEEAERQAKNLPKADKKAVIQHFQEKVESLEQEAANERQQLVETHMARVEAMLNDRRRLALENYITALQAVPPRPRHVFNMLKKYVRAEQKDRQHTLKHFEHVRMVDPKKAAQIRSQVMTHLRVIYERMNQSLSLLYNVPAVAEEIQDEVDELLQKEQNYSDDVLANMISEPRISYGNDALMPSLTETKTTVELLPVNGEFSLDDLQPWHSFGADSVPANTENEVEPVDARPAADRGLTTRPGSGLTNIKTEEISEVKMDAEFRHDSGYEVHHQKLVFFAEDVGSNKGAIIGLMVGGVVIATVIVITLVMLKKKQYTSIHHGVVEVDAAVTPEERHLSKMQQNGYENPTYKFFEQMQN

For the molecule `C#CCCCOc1ccc(-c2cc(=O)c3ccccc3o2)cc1CN1CCCCC1`, the Activity was 28.9% in data set [1]; 44.9% in data set [3]; 50.3% in data set [6]; 71.4% in data set [7]; “Not toxic” in data set [8]. The viability at 5 µM in [2] worked out at 42.9%; in [9] it was 97.4%. In [4], the inhibition at 5 µM came out at 44.9%. The viability at 25 µM in [5] is 44.1%. The inhibition result in data set [10] and in data set [12] was “Active” in each case. Moreover, the inhibition at 1 µM in [11] stood at 65.7%. In addition, the inhibition at 20 µM in [13] was 0.23%. Moreover, the inhibition in data set [14] is 22.1%.

The record behind these values is ChEMBL document CHEMBL6134795, “Mannich reaction mediated derivatization of chromones and their biological evaluations as putative multipotent ligands for the treatment of Alzheimer's disease” (RSC Med Chem, 2024).
